Holding throughout (format): functional, organism-based
The test system of assay [1] is Human immunodeficiency virus 1. In words: Antiviral activity against HIV1 3B in human CEM-SS cells assessed as inhibition of virus-induced cytopathic effect by XTT assay. The settings on record: Human immunodeficiency virus 1, 3B. Put shortly:
(§1)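 Peptide samples dissolved in 100% DMSO or H2O-DMSO (3:1), then diluted to test concentrations. Tested in an in vitro XTT tetrazolium-based cell assay for protection against the cytopathic effects of productive HIV-1 infection. EC50 is the concentration giving 50% protection, determined separately for each virus strain and target cell line pairing.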
A general note: Damage to the host cells serves as the signal in cytopathic effect assays.

Assay [2] deals with Human immunodeficiency virus 1. In words: Antiviral activity against HIV1 RF in human CEM-SS cells assessed as inhibition of virus-induced cytopathic effect by XTT assay. The note with it: Human immunodeficiency virus 1, RF. A digest of the protocol:
as §1

Assay [3] concerns Human immunodeficiency virus 1. As to the kind of experiment: Antiviral activity against HIV1 214 in human CEM-SS cells assessed as inhibition of virus-induced cytopathic effect by XTT assay. The note with it: Human immunodeficiency virus 1, CEM-SS. A digest of the protocol:
as §1

In assay [4] the test system is Human immunodeficiency virus 1. As to the kind of experiment: Antiviral activity against HIV1 205 in human CEM-SS cells assessed as inhibition of virus-induced cytopathic effect by XTT assay. The note with it: Human immunodeficiency virus 1, CEM-SS. A digest of the protocol: as §1
Assay [5] has as its system Human immunodeficiency virus 1. As to the kind of experiment: Antiviral activity against HIV1 G in human CEM-SS cells assessed as inhibition of virus-induced cytopathic effect by XTT assay. The note with it: Human immunodeficiency virus 1, CEM-SS. Put shortly:
as §1

The test system of assay [6] is Human immunodeficiency virus 1. In words: Antiviral activity against HIV1 SK1 in human CEM-SS cells assessed as inhibition of virus-induced cytopathic effect by XTT assay. The settings on record: Human immunodeficiency virus 1, CEM-SS. Put shortly: as §1
Assay [7] concerns Human immunodeficiency virus 1. As to the kind of experiment: Antiviral activity against HIV1 N119 in human CEM-SS cells assessed as inhibition of virus-induced cytopathic effect by XTT assay. The settings on record: Human immunodeficiency virus 1, CEM-SS. A digest of the protocol:
as §1

Assay [8] has as its system Human immunodeficiency virus 1. In words: Antiviral activity against HIV1 A17 in human MT2 cells assessed as inhibition of virus-induced cytopathic effect by XTT assay. The note with it: Human immunodeficiency virus 1, A17, MT2. A digest of the protocol:
as §1

The subject of assay [9] is Human immunodeficiency virus 1. As to the kind of experiment: Antiviral activity against HIV1 G9106 in human MT2 cells assessed as inhibition of virus-induced cytopathic effect by XTT assay. The settings on record: Human immunodeficiency virus 1, G9106, MT2. A digest of the protocol: as §1
In assay [10] the test system is Human immunodeficiency virus 1. As to the kind of experiment: Antiviral activity against HIV1 H1122 in human MT2 cells assessed as inhibition of virus-induced cytopathic effect by XTT assay. The note with it: Human immunodeficiency virus 1, MT2. Put shortly:
as §1

The test system of assay [11] is Human immunodeficiency virus 1. As to the kind of experiment: Antiviral activity against HIV1 3B in human MT2 cells assessed as inhibition of virus-induced cytopathic effect by XTT assay. The note with it: Human immunodeficiency virus 1, 3B. Put shortly:
as §1

Each structure is given as a SMILES string. Positions of bridges follow the written chain, without caps; N, C: chain ends. Residues, ends and D or L forms follow the SMILES beside them.

`CC[C@H](C)[C@@H]1NC(=O)[C@@H]2CSSC[C@@H]3NC(=O)[C@H](C(C)C)NC(=O)[C@H](CCCCN)NC(=O)[C@H](CO)NC(=O)[C@H](CCCCN)NC(=O)[C@@H]4CSSC[C@H](NC(=O)[C@H](CO)NC(=O)[C@H](CCC(=O)O)NC(=O)CNC(=O)[C@H](CSSC[C@H](NC(=O)CNC(=O)[C@H](C)NC(=O)[C@H](C(C)C)NC(=O)[C@H](CO)NC(=O)[C@H]([C@@H](C)O)NC1=O)C(=O)N[C@@H](CO)C(=O)N4)NC(=O)[C@@H]1CCCN1C(=O)[C@H]([C@@H](C)CC)NC(=O)CNC(=O)[C@H](CC(N)=O)NC(=O)[C@H](CCCNC(=N)N)NC(=O)[C@H](Cc1ccc(O)cc1)NC3=O)C(=O)N[C@@H](C(C)C)C(=O)N[C@@H](Cc1ccccc1)C(=O)N[C@@H]([C@@H](C)CC)C(=O)N1CCC[C@H]1C(=O)N2` [CIRCULIN C] (cyclo(AGCSCKSKVCYRNGIPCGESCVFIPCITSV); disulfide 3-17, 5-21, 10-26): the EC50 was determined as 73 nM in assay [1]; 165 nM in assay [2]; 213 nM in [3]; 155 nM in assay [4]; 111 nM in assay [5]; 51 nM in assay [6]. Further, the EC50 was determined as 241 nM in assay [7]; 247 nM in assay [8]; 67 nM in assay [9]; 48 nM in [10]; 200 nM in assay [11].
As to `CC[C@H](C)[C@@H]1NC(=O)[C@H](CCCCN)NC(=O)[C@H](CC(=O)O)NC(=O)[C@H](Cc2cnc[nH]2)NC(=O)[C@H](Cc2ccc(O)cc2)NC(=O)[C@@H]2CSSC[C@@H]3NC(=O)[C@@H]4CCCN4C(=O)[C@H]([C@@H](C)CC)NC(=O)[C@H](Cc4c[nH]c5ccccc45)NC(=O)[C@H](C(C)C)NC(=O)[C@@H]4CSSC[C@H](NC(=O)[C@H](CCCCN)NC(=O)[C@H](CSSC[C@H](NC(=O)[C@@H]5CCCN5C1=O)C(=O)NCC(=O)N[C@@H](CCC(=O)O)C(=O)N[C@@H](CO)C(=O)N4)NC(=O)[C@H](CC(N)=O)NC(=O)[C@H](Cc1ccccc1)NC(=O)[C@H](C(C)C)NC(=O)[C@H](CO)NC(=O)[C@H]([C@@H](C)O)NC(=O)[C@H](CC(C)C)NC3=O)C(=O)N[C@@H](CCC(=O)O)C(=O)N[C@@H](CC(N)=O)C(=O)N[C@@H](CCCCN)C(=O)N[C@@H](C(C)C)C(=O)N2` [CIRCULIN E] (cyclo(CENKVCYHDKIPCGESCVWIPCLTSVFNCK); disulfide 1-17, 6-22, 13-29), the EC50 in [2], in assay [3], in assay [4], in [5], in [6] and in assay [7] was 50 nM each time. In addition, the EC50 in assay [8], in assay [9], in assay [10] and in assay [11] was 50 nM in each case.
For `CC[C@H](C)[C@@H]1NC(=O)[C@H](C)NC(=O)[C@H](C)NC(=O)[C@H](CO)NC(=O)[C@H]([C@@H](C)CC)NC(=O)[C@@H]2CSSC[C@@H]3NC(=O)[C@H](C(C)C)NC(=O)[C@H](CCCCN)NC(=O)[C@H](CC(N)=O)NC(=O)[C@H](CCCCN)NC(=O)[C@@H]4CSSC[C@H](NC(=O)[C@H](CO)NC(=O)[C@H](CCC(=O)O)NC(=O)CNC(=O)[C@H](CSSC[C@H](NC(=O)CNC1=O)C(=O)N[C@@H](CO)C(=O)N4)NC(=O)[C@@H]1CCCN1C(=O)[C@H]([C@@H](C)CC)NC(=O)[C@H](C)NC(=O)[C@H](CCCNC(=N)N)NC(=O)[C@H](Cc1ccc(O)cc1)NC3=O)C(=O)N[C@@H](C(C)C)C(=O)N[C@@H](Cc1c[nH]c3ccccc13)C(=O)N[C@@H]([C@@H](C)CC)C(=O)N1CCC[C@H]1C(=O)N2` [CIRCULIN F] (cyclo(AAIGCSCKNKVCYRAIPCGESCVWIPCIS); disulfide 5-18, 7-22, 12-27), the EC50 in [2], in [3], in [4], in assay [5], in [6] and in assay [7] was 50 nM in each case. Moreover, the EC50 in [8], in [9], in assay [10] and in assay [11] was 50 nM throughout.

One may read the EC50 as the concentration at which the effect is half-maximal.

Source of the values: ChEMBL document CHEMBL1155671, “New circulin macrocyclic polypeptides from Chassalia parvifolia” (J Nat Prod, 2000).
